Data reported in ChEMBL document CHEMBL4145578, “Protoilludane, Illudalane, and Botryane Sesquiterpenoids from the Endophytic Fungus Phomopsis sp. TJ507A” (J Nat Prod, 2018).

Target: Beta-secretase 1 (Homo sapiens) (UniProt P56817)
Assay: Inhibition of BACE1 (unknown origin) at 0.5 uM using BACE1 substrate measured after 2 hrs by FRET assay relative to control
Conditions: not given

Sequence of Beta-secretase 1 (Homo sapiens) (P56817 whole entry): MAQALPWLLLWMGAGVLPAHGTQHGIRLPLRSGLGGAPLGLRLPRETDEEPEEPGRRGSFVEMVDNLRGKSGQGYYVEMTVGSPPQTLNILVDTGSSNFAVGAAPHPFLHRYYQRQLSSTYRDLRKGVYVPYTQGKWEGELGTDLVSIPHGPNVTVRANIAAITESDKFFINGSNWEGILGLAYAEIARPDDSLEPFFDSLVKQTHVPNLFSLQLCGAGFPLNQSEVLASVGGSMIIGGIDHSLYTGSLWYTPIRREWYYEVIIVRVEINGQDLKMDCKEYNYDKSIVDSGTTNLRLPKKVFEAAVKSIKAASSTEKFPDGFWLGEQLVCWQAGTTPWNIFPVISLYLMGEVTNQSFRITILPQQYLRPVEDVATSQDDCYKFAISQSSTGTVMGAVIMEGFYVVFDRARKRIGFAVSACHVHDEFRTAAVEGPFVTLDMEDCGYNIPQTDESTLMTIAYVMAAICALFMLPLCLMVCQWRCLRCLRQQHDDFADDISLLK

Q: How did the inhibition turn out when `C[C@@]1(c2cc(-c3cncnc3)c(F)cc2F)CCSC(N)=N1` was run?
A: 38.6%

System: L02
Assay: Cytotoxicity against human L02 cells assessed as effect on cell viability at 40 uM after 24 hrs by MTT assay
Format: cell-based
Conditions: l02, 24 h
Summary of the method: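 L-02 cells grown in DMEM with 10% FBS at 37 °C and 5% CO2, seeded at 5 × 10^3 cells/well, then settled over 12 h. Compound in DMSO added at 40 μM final (DMSO below 0.4%) for 24 h. MTT (5 mg/mL stock) added for a further 4 h. Formazan dissolved in DMSO and absorbance read at 570 nm.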

Q: For `CC1=C2[C@H](O)C[C@]2(C)[C@H]2CC(C)(C)C=C2C1=O`, which Activity is on record?
A: Non-Toxic

Q: How did the Activity turn out when `Cc1cc2c(c(C)c1CCO)C(=O)C(C)(C)C2` [PTEROSIN Z] was run?
A: Non-Toxic

Q: For `CC(=O)OCCc1c(C)c(O)c2c(c1C)[C@@H](O)C(C)(C)C2`, which Activity is on record?
A: Non-Toxic

Q: How did the Activity turn out when `CC1=C2[C@H](O)C[C@]2(C)[C@H]2C[C@](C)(CO)C=C2C1=O` was run?
A: Non-Toxic

Q: Which Activity does the source give for `CC1C(=O)C2=CC(C)(C)C[C@]2(O)[C@@]2(C)CCC12` (some centres not stated) here?
A: Non-Toxic

Q: With `CC1C(=O)C2=CC(C)(C)C[C@]2(O)[C@@]2(C)C[C@@H](O)C12` (some centres not stated) as the compound, how does the Activity read?
A: Non-Toxic

Q: Which Activity does the source give for `Cc1ccc2c3c1C(=O)OC[C@@]3(C)[C@H](O)C2(C)C` here?
A: Non-Toxic

Q: `CC1=C2OCC[C@]2(C)[C@H]2CC(C)(C)C=C2C1=O` was tested. Which Activity did it give?
A: Non-Toxic

Q: Which Activity does the source give for `CC1=C2CC[C@]2(C)[C@H]2C[C@@](C)(CO)C=C2C1=O` here?
A: Non-Toxic

Q: `CC1=C2CC[C@]2(C)[C@@H]2C(=CC(C)(C)[C@H]2O)C1=O` was tested. Which Activity did it give?
A: Non-Toxic

Q: How did the Activity turn out when `CC1=C2[C@H](O)C[C@]2(C)[C@H]2C[C@@](C)(CO)C=C2C1=O` was run?
A: Non-Toxic

Q: With `Cc1c(O)c2c(c(C)c1CCO)C(=O)C(C)(C)[C@@H]2O` as the compound, how does the Activity read?
A: Non-Toxic

Q: How did the Activity turn out when `C[C@H]1C(=O)[C@]2(O)CC(C)(C)C[C@@H]2[C@@]2(C)CC[C@@]12O` was run?
A: Non-Toxic

Q: How did the Activity turn out when `CC1=C2CC[C@]2(C)[C@]2(O)C(=CC(C)(C)[C@H]2O)C1=O` was run?
A: Non-Toxic

Q: Which Activity does the source give for `Cc1c(O)c2c(c(C)c1CCO)C(=O)C(C)(C)C2` [ONITIN] here?
A: Non-Toxic

Q: Which Activity does the source give for `Cc1cc2c(c(C)c1CCO)CC(C)(C)C2` here?
A: Non-Toxic
